{"data": "Measured values gathered from unrelated publications", "read-out": "metabolic stability", "species": "human", "note": "Compare with care: the assays were run in different laboratories."}
{"Compound": "CC[C@H](C)[C@H](NC(=O)[C@H](CC(=O)O)NC(=O)[C@H](CS)NC(=O)[C@H](CCCCN)NC(=O)[C@H](CS)NC(=O)[C@H](CCSC)NC(=O)[C@@H]1CCCN1C(=O)[C@H](CCC(N)=O)NC(=O)[C@@H]1CCCN1C(=O)[C@H](CCCNC(=N)N)NC(=O)[C@H](CCCNC(=N)N)NC(=O)[C@H](CCCNC(=N)N)NC(=O)[C@H](CCCNC(=N)N)NC(=O)[C@H](CCC(N)=O)NC(=O)[C@H](CCCNC(=N)N)NC(=O)[C@H](CCCNC(=N)N)NC(=O)[C@H](CCCCN)NC(=O)[C@H](CCCCN)NC(=O)[C@H](CCCNC(=N)N)NC(=O)CN)C(=O)N[C@@H](CC(C)C)C(=O)N[C@@H](CCCCN)C(=O)N[C@@H](C)C(=O)O", "sample": "liver microsomes", "concentration": "1 µM", "half-life": "6 min"}
{"Compound": "CONC(=O)[C@H]1[C@@H](O)[C@@]2(O)c3c(OC)cc(OC)cc3O[C@@]2(c2ccc(OC)cc2)[C@@H]1c1ccccc1", "sample": "liver microsomes", "half-life": "120 min"}
{"Compound": "CC(C)C[C@H](NC(=O)[C@H](Cc1ccccc1)NC(=O)[C@H](Cc1ccccc1)NC(=O)Cc1ccc(-c2ccccc2)cc1)C(=O)N[C@@H](CCCCN)C(=O)N[C@@H](CCCNC(=N)N)C(=O)N[C@H](C(=O)N[C@@H](Cc1c[nH]c2ccccc12)C(=O)N[C@@H](CCCCN)C(=O)N[C@@H](CCCNC(=N)N)C(=O)O)C(C)C", "sample": "liver microsomes", "concentration": "1 µM", "half-life": "22.8 min"}
{"Compound": "C[C@]12CC[C@H]3[C@@H](CCC4=CC(=O)CC[C@@]43C)[C@@H]1CC[C@@H]2O", "sample": "liver microsomes", "concentration": "10 µM", "pH": "pH 7.4", "half-life": "19.3 min"}
{"Compound": "C[C@]12CC[C@H]3[C@@H](CC=C4CC(O)CC[C@@]43CO)[C@@H]1CCC2O (stereo partly drawn)", "sample": "liver microsomes", "half-life": "73.6 min"}
{"Compound": "CNC(C)Cc1ccc2nsnc2c1 (stereo not drawn)", "sample": "liver microsomes", "concentration": "0.5 µM", "half-life": "53 min"}
{"Compound": "C[C@]12CC[C@H]3[C@@H](CCC4=CC(=O)CC[C@@]43C)[C@@H]1CC[C@@H]2O", "sample": "hepatocytes", "concentration": "1 µM", "half-life": "6.51 min"}
{"Compound": "CNC(C)Cc1ccc2nonc2c1 (stereo not drawn)", "sample": "liver microsomes", "concentration": "0.5 µM", "half-life": "> 150 min"}
{"Compound": "COc1ccc([C@@]23Oc4cc(OC)cc(OC)c4[C@@]24N=C(C2CC2)N[C@@]4(O)[C@H](C(=O)N(C)OC)[C@H]3c2ccccc2)cc1", "sample": "liver microsomes", "concentration": "1 µM", "pH": "pH 7.4", "half-life": "18.3 min"}
